Data set [1] concerns Amaranthus retroflexus. The data set can be described thus: Post-emergence herbicidal activity against Amaranthus retroflexus at 300 g/ha applied through spraying after first true leaf expanded. The data set is classed as functional. An outline of the steps:
(§1)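 Seeds sown in 6 cm diameter plastic boxes containing artificial mixed soil. Amaranthus retroflexus seed was reproduced outdoors and stored at room temperature. Alfalfa and rape seed came from a crop institute.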

The subject of data set [2] is Brassica napus. The experiment in a line: Post-emergence herbicidal activity against Brassica napus (oilseed rape) at 1500 g/ha applied through spraying after first true leaf expanded. The data set is classed as functional. A digest of the protocol:
as §1

The test system of data set [3] is Medicago sativa. The experiment in a line: Post-emergence herbicidal activity against Medicago sativa (alfalfa) at 300 g/ha applied through spraying after first true leaf expanded. The data set is classed as functional. An outline of the steps:
as §1

The next data set deals with Zea mays. The experiment in a line: Phytotoxicity against Zea mays (maize) at 750 g/ha. The data set is classed as organism-based. The conditions noted are these: in vivo.
For data set [4], the system named is Medicago sativa. The data set can be described thus: Post-emergence herbicidal activity against Medicago sativa (alfalfa) at 1.5 kg/ha applied through spraying after first true leaf expanded. The data set is classed as functional. A digest of the protocol:
as §1

Data set [5] has as its system Medicago sativa. The data set can be described thus: Pre-emergence herbicidal activity against Medicago sativa (alfalfa) at 1.5 kg/ha applied through spraying immediately after seed plantings. The data set is classed as functional. An outline of the steps:
as §1

Data set [6] relates to Medicago sativa. The data set can be described thus: Post-emergence herbicidal activity against Medicago sativa (alfalfa) at 75 g/ha applied through spraying after first true leaf expanded. The data set is classed as functional. A digest of the protocol: as §1
Data set [7] concerns Amaranthus retroflexus. The data set can be described thus: Post-emergence herbicidal activity against Amaranthus retroflexus at 1.5 kg/ha applied through spraying after first true leaf expanded. The data set is classed as functional. An outline of the steps: as §1
The subject of data set [8] is Brassica napus. The data set can be described thus: Post-emergence herbicidal activity against Brassica napus (oilseed rape) at 300 g/ha applied through spraying after first true leaf expanded. The data set is classed as functional. An outline of the steps:
as §1

The subject of data set [9] is Brassica napus. The experiment in a line: Post-emergence herbicidal activity against Brassica napus (oilseed rape) at 1.5 kg/ha applied through spraying after first true leaf expanded. The data set is classed as functional. An outline of the steps: as §1
Data set [10] has as its system Amaranthus retroflexus. The data set can be described thus: Pre-emergence herbicidal activity against Amaranthus retroflexus at 1.5 kg/ha applied through spraying immediately after seed plantings. The data set is classed as functional. A digest of the protocol:
as §1

The subject of data set [11] is Medicago sativa. The experiment in a line: Post-emergence herbicidal activity against Medicago sativa (alfalfa) at 1500 g/ha applied through spraying after first true leaf expanded. The data set is classed as functional. An outline of the steps:
as §1

The subject of data set [12] is Amaranthus retroflexus. The data set can be described thus: Post-emergence herbicidal activity against Amaranthus retroflexus at 1500 g/ha applied through spraying after first true leaf expanded. The data set is classed as functional. An outline of the steps:
as §1

Data set [13] has as its system Amaranthus retroflexus. The experiment in a line: Post-emergence herbicidal activity against Amaranthus retroflexus at 75 g/ha applied through spraying after first true leaf expanded. The data set is classed as functional. A digest of the protocol: as §1
Data set [14] has as its system Brassica napus. The experiment in a line: Post-emergence herbicidal activity against Brassica napus (oilseed rape) at 75 g/ha applied through spraying after first true leaf expanded. The data set is classed as functional. An outline of the steps: as §1
The test system of data set [15] is Brassica napus. The data set can be described thus: Pre-emergence herbicidal activity against Brassica napus (oilseed rape) at 1.5 kg/ha applied through spraying immediately after seed plantings. The data set is classed as functional. An outline of the steps: as §1

Take `CS/C(NCc1ccc(Cl)nc1)=C(/C#N)C(=O)OCC1CCCO1` (stereo not given): the Activity in the data set on Amaranthus retroflexus [1] is on record as 88.4%; in the data set with Brassica napus [2], 100%; with Medicago sativa [3], 52.3%; in the data set on Zea mays, “Non-toxic”; with Medicago sativa [4] it was 64%; with Medicago sativa [5], 16.7%. Also, the Activity in the data set on Medicago sativa [6] is recorded as 41.9%; with Amaranthus retroflexus [7] it was 98.8%; in the data set with Brassica napus [8] it was 97.3%; in the data set with Brassica napus [9], 100%; with Amaranthus retroflexus [10], 14.3%; in the data set with Medicago sativa [11], 64%. The Activity with Amaranthus retroflexus [12] was found to be 98.8%; in the data set with Amaranthus retroflexus [13], 79.1%; in the data set with Brassica napus [14], 94.7%; in the data set on Brassica napus [15], 54.2%.
On to `CCCCOc1ccc(CN/C(=C(/C#N)C(=O)OCCOCC)C(C)C)cn1`, for which the Activity result is given as “Non-toxic” with Zea mays; 41% with Medicago sativa [4]; 0% with Medicago sativa [5]; 100% in the data set on Amaranthus retroflexus [7]; 100% with Brassica napus [9]; 10.1% in the data set with Amaranthus retroflexus [10]. Further, in the data set with Brassica napus [15], the Activity stood at 6.3%.
Take `CCOCCOC(=O)/C(C#N)=C(/NCc1ccc(OC)nc1)SC`: the Activity entry in the data set on Zea mays is on record as “Non-toxic”; with Medicago sativa [4], 80.9%; in the data set on Medicago sativa [5] it was 36.4%; in the data set with Amaranthus retroflexus [7], 100%; in the data set with Brassica napus [9] it was 100%; with Amaranthus retroflexus [10] it was 56.3%. In the data set on Brassica napus [15], this compound yielded an Activity of 68.3%.
Take `CCOCCOC(=O)/C(C#N)=C\NCc1ccc(Cl)nc1`: the Activity entry is on record as “Non-toxic” with Zea mays; 15.8% in the data set with Medicago sativa [4]; 14.8% in the data set on Medicago sativa [5]; 18.3% in the data set with Amaranthus retroflexus [7]; 7.3% in the data set with Brassica napus [9]; 12.2% in the data set on Amaranthus retroflexus [10]. In addition, in the data set with Brassica napus [15], the Activity came to 21.8%.
Turning to `CCOCCOC(=O)/C(C#N)=C(/NCc1ccc(Cl)cc1)C(C)C`, the Activity came to 28.1% with Medicago sativa [4]; 0% with Medicago sativa [5]; 93.9% in the data set with Amaranthus retroflexus [7]; 96.5% in the data set on Brassica napus [9]; 52.2% with Amaranthus retroflexus [10]; 0% with Brassica napus [15].
Take `CCCOc1ccc(CN/C(=C(/C#N)C(=O)OCCOCC)C(C)C)cn1`: the Activity entry is listed as “Non-toxic” with Zea mays; 75.9% in the data set with Medicago sativa [4]; 14.8% with Medicago sativa [5]; 100% in the data set on Amaranthus retroflexus [7]; 100% in the data set with Brassica napus [9]; 30.4% with Amaranthus retroflexus [10]. This compound also came in with an Activity with Brassica napus [15] of 30.7%.
`CCOCCOC(=O)/C(C#N)=C(\NCc1ccc(OC)nc1)C(C)C`: the Activity result is given as “Non-toxic” in the data set on Zea mays; 53% in the data set with Medicago sativa [4]; 32.9% in the data set with Medicago sativa [5]; 100% in the data set on Amaranthus retroflexus [7]; 100% with Brassica napus [9]; 71% with Amaranthus retroflexus [10]. The Activity in the data set on Brassica napus [15] was 100%.
Take `CCOCCOC(=O)/C(C#N)=C(\NCc1ccc(OCC)nc1)C(C)C`: the Activity result in the data set with Zea mays is listed as “Non-toxic”; with Medicago sativa [4] it was 45.8%; in the data set on Medicago sativa [5] it was 10.1%; with Amaranthus retroflexus [7], 100%; in the data set with Brassica napus [9] it was 100%; in the data set with Amaranthus retroflexus [10] it was 50.7%. For the same compound, the Activity in the data set with Brassica napus [15] worked out at 54.8%.
Regarding `CCCOc1ccc(CN/C(C)=C(/C#N)C(=O)OCCOCC)cn1`, the Activity result in the data set with Zea mays was “Non-toxic”; in the data set on Medicago sativa [4] it was 34.2%; in the data set on Medicago sativa [5], 17.8%; in the data set on Amaranthus retroflexus [7], 31%; with Brassica napus [9] it was 17%; in the data set on Amaranthus retroflexus [10], 23.4%. In the data set with Brassica napus [15], this compound showed an Activity of 0%.
For `COCCOC(=O)/C(C#N)=C(/NCc1ccc(OC)nc1)SC`, the Activity entry is “Non-toxic” in the data set with Zea mays; 72.3% in the data set on Medicago sativa [4]; 10% with Medicago sativa [5]; 90% in the data set with Amaranthus retroflexus [7]; 90.1% with Brassica napus [9]; 50% in the data set with Amaranthus retroflexus [10]. This compound came in with an Activity in the data set with Brassica napus [15] of 48.8%.
Regarding `CCOc1ccc(CN/C(SC)=C(\C#N)C(=O)OCCOC)cn1`, the Activity result was “Non-toxic” in the data set with Zea mays; 55.3% with Medicago sativa [4]; 0% in the data set on Medicago sativa [5]; 70% in the data set on Amaranthus retroflexus [7]; 84.5% with Brassica napus [9]; 31.3% with Amaranthus retroflexus [10]. Also, the Activity in the data set on Brassica napus [15] is 5.1%.
`COC(=O)COC(=O)/C(C#N)=C(/NCc1ccc(Cl)nc1)SC`: the Activity result was “Non-toxic” in the data set with Zea mays; 4.8% in the data set with Medicago sativa [4]; 0% with Medicago sativa [5]; 0% with Amaranthus retroflexus [7]; 0% with Brassica napus [9]; 0% in the data set on Amaranthus retroflexus [10]. For the same compound, in the data set with Brassica napus [15], the Activity worked out at 0%.
With `CCCOc1ccc(CN/C(SC)=C(\C#N)C(=O)OCCOCC)cn1`, the Activity entry is “Non-toxic” in the data set on Zea mays; 0% in the data set with Medicago sativa [4]; 0% in the data set on Medicago sativa [5]; 93.8% in the data set on Amaranthus retroflexus [7]; 96.8% in the data set on Brassica napus [9]; 0% in the data set with Amaranthus retroflexus [10]. Moreover, in the data set on Brassica napus [15], the Activity is reported as 16.3%.
On to `CCOCCOC(=O)/C(C#N)=C(/C)NCc1ccc(OC)nc1`, for which the Activity entry in the data set on Zea mays is listed as “Non-toxic”; in the data set with Medicago sativa [4] it was 64%; in the data set on Medicago sativa [5], 57.1%; with Amaranthus retroflexus [7] it was 100%; in the data set on Brassica napus [9] it was 69%; with Amaranthus retroflexus [10] it was 100%. Besides, in the data set on Brassica napus [15], the Activity was 92.5%.
`C=CCOC(=O)/C(C#N)=C(/NCc1ccc(Cl)nc1)SCC`: the Activity result in the data set with Zea mays was “Non-toxic”; with Medicago sativa [4], 98.8%; with Medicago sativa [5] it was 0%; with Amaranthus retroflexus [7] it was 100%; in the data set on Brassica napus [9], 100%; with Amaranthus retroflexus [10] it was 0%. For the same compound, the Activity in the data set with Brassica napus [15] is 0%.
Consider `CCOCCOC(=O)/C(C#N)=C(/C)NCc1ccc(Cl)nc1`, for which the Activity in the data set with Brassica napus [2] is listed as 100%; with Zea mays, “Non-toxic”; with Medicago sativa [4], 100%; in the data set on Medicago sativa [5], 66.4%; in the data set with Medicago sativa [6], 0%; with Amaranthus retroflexus [7], 100%. The Activity was found to be 100% in the data set on Brassica napus [9]; 93% with Amaranthus retroflexus [10]; 100% in the data set on Medicago sativa [11]; 100% in the data set on Amaranthus retroflexus [12]; 18.3% in the data set on Amaranthus retroflexus [13]; 14.6% in the data set with Brassica napus [14]. Further, the Activity in the data set on Brassica napus [15] came to 100%.
As to `COCCOC(=O)/C(C#N)=C(/NCc1cccnc1)SC`, the Activity entry in the data set with Zea mays is recorded as “Non-toxic”; with Medicago sativa [4] it was 15.9%; with Medicago sativa [5], 0%; with Amaranthus retroflexus [7], 0%; with Brassica napus [9] it was 6.4%; with Amaranthus retroflexus [10], 0%. The Activity in the data set with Brassica napus [15] is on record as 9.1%.
`CCOCCOC(=O)/C(C#N)=C(/NCc1ccc(OCC)nc1)SC`: the Activity result in the data set on Zea mays is “Non-toxic”; in the data set on Medicago sativa [4], 91.5%; in the data set on Medicago sativa [5], 0%; in the data set with Amaranthus retroflexus [7], 100%; with Brassica napus [9] it was 100%; in the data set on Amaranthus retroflexus [10], 37.5%. In the data set with Brassica napus [15], this compound gave an Activity of 22%.
